Experimental data reported in the M2OR odorant receptor database.

How the values were obtained:
Details in all cases: stereoisomer not certain
O51D1 I89V = test system: O51D1 I89V
Procedure, shortened: (§1)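 Transient luciferase assays in mammalian cell lines were common, though methods varied by source. The values come from published papers and their supplementary material, with extra details from the original authors when needed. Responsive refers to a measured signal the original authors judged statistically different from baseline, and non-responsive (inactive) to the remainder.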

O51F1 [1] = test system: O51F1
Procedure, shortened: as §1
Target sequence in this assay (as listed by the source): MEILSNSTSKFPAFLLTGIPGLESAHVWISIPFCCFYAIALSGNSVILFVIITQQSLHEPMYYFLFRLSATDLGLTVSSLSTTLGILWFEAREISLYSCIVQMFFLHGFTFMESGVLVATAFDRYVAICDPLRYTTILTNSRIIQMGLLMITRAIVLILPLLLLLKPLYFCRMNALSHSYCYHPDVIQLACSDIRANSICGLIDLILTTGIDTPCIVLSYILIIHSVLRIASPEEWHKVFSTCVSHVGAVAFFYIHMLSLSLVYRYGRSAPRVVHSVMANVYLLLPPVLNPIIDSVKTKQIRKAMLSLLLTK

O51F1 [2] = test system: O51F1; remark: listed apart in the source
Procedure, shortened: as §1
Target sequence in this assay (as listed by the source): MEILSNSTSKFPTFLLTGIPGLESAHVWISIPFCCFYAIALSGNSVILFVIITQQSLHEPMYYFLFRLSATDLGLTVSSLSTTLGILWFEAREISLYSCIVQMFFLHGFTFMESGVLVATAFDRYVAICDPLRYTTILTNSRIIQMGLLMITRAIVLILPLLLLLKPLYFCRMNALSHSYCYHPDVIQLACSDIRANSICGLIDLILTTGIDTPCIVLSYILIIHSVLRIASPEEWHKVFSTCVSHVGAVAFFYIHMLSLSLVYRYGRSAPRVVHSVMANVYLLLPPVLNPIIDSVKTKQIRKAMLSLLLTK

O51F2 Y341S = test system: O51F2 Y341S
Sequence of O51F2 Y341S (as listed by the source, stated change not applied): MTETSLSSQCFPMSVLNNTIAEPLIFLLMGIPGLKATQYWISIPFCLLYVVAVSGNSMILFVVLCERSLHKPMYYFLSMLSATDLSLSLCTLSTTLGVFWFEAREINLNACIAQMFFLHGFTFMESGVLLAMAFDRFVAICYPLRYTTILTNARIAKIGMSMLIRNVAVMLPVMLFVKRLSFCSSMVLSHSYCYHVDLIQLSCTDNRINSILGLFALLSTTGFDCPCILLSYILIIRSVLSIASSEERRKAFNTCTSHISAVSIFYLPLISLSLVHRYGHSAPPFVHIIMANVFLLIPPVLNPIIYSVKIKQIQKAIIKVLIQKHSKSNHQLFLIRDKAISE
Procedure, shortened: as §1

O51G1 = test system: O51G1
Sequence of O51G1 (as listed by the source): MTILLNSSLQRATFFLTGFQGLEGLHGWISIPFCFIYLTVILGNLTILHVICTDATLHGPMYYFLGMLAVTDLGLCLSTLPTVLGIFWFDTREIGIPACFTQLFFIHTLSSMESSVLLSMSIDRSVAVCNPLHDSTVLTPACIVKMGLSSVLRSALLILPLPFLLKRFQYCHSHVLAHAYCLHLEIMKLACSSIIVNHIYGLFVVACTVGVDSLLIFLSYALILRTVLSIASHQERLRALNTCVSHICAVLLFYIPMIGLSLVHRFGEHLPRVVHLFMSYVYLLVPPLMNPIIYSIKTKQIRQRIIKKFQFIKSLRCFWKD
Procedure, shortened: as §1

O51I1 V164L = test system: O51I1 V164L
Sequence of O51I1 V164L (as listed by the source, stated change not applied): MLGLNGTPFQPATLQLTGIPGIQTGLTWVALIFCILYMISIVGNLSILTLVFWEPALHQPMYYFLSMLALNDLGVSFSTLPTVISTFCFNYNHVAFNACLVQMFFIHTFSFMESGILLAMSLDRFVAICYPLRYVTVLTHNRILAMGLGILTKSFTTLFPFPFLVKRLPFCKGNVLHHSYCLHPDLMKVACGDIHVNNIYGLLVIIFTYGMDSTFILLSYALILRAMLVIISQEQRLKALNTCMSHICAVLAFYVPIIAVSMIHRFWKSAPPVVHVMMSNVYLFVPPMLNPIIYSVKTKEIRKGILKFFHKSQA
Procedure, shortened: as §1

O51J1 R75H I202V = test system: O51J1 R75H I202V
Procedure, shortened: as §1

O51L1 [3] = test system: O51L1
Procedure, shortened: as §1
Target sequence in this assay (as listed by the source): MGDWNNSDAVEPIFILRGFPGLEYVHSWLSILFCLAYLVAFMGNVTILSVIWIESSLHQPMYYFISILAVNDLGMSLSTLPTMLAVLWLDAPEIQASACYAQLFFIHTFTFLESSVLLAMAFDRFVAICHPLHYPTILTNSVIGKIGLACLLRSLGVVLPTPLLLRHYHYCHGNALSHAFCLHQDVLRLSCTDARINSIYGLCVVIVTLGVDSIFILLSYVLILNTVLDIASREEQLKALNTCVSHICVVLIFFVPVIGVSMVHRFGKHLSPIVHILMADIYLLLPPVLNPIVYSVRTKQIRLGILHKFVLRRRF

O51L1 [4] = test system: O51L1; remark: listed apart in the source
Procedure, shortened: as §1
Target sequence in this assay (as listed by the source): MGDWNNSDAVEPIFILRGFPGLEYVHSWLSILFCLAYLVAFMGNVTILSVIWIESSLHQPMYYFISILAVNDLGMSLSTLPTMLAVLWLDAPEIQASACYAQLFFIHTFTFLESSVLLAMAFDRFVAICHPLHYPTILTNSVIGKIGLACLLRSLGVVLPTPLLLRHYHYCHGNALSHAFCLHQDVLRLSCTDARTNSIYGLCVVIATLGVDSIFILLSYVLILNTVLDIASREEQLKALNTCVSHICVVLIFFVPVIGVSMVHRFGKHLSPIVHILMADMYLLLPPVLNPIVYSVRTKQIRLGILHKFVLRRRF

O51T1 = test system: O51T1
Sequence of O51T1 (as listed by the source): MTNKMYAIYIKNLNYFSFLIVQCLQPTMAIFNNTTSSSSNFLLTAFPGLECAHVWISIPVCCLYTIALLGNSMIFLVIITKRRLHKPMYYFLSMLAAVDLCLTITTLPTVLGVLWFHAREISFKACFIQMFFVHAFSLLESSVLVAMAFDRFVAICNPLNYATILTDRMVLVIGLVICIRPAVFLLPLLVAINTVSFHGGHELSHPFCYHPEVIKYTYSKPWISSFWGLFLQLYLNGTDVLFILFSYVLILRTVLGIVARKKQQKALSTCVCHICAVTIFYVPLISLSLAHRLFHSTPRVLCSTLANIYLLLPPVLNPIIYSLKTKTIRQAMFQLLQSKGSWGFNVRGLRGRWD
Procedure, shortened: as §1

O51V1 L36F N51T G96W = test system: O51V1 L36F N51T G96W
Procedure, shortened: as §1

O52A1 = test system: O52A1
Sequence of O52A1 (as listed by the source): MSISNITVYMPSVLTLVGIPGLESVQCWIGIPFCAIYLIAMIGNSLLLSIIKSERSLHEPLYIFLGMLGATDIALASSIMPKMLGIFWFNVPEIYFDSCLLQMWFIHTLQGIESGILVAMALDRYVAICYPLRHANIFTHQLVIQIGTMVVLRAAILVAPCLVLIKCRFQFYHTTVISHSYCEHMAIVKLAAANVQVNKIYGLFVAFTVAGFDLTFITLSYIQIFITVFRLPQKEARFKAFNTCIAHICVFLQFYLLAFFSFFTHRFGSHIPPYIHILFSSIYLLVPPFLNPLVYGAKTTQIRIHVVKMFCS
Procedure, shortened: as §1

O52B6 V288I = test system: O52B6 V288I
Sequence of O52B6 V288I (as listed by the source, stated change not applied): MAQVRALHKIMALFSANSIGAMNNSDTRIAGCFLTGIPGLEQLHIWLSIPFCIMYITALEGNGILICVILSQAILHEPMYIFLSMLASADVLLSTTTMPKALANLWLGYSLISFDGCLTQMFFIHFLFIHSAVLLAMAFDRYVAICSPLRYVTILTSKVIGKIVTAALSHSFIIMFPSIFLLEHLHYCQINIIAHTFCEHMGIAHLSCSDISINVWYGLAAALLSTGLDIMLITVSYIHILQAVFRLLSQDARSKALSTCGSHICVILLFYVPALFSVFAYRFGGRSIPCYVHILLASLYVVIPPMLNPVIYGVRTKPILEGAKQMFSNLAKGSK
Procedure, shortened: as §1

O52E2 R264C = test system: O52E2 R264C
Sequence of O52E2 R264C (as listed by the source, stated change not applied): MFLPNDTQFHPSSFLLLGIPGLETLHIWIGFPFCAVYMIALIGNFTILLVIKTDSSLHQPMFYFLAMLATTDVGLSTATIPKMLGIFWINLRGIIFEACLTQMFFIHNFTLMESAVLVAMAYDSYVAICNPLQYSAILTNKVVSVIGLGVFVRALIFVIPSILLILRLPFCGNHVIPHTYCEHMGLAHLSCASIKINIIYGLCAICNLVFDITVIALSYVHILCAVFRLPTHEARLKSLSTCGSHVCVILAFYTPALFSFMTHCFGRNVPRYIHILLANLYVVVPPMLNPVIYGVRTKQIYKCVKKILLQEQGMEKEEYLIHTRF
Procedure, shortened: as §1

O52E4 = test system: O52E4
Sequence of O52E4 (as listed by the source): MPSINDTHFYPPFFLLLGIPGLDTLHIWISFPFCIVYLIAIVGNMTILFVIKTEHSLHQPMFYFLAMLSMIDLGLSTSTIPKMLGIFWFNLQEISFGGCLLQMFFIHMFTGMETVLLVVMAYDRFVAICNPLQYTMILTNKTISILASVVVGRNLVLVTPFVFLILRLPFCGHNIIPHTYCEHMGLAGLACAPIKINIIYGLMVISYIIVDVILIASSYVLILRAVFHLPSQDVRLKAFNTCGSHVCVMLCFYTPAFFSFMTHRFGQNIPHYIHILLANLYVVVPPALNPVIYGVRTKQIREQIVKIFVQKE
Procedure, shortened: as §1

O52E5 = test system: O52E5
Procedure, shortened: as §1

O52E8 = test system: O52E8
Sequence of O52E8 (as listed by the source): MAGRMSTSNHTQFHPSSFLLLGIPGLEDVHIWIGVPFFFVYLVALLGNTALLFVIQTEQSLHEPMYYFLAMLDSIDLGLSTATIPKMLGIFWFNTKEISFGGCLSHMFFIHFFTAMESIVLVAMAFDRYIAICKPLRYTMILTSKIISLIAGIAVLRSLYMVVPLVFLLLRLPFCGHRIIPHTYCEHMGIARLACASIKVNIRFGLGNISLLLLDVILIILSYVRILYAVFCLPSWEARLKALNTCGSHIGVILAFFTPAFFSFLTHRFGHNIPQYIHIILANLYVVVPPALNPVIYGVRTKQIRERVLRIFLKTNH
Procedure, shortened: as §1

O52H1 A89T H130R C242R = test system: O52H1 A89T H130R C242R
Procedure, shortened: as §1

O52H1 H130R C242R = test system: O52H1 H130R C242R
Procedure, shortened: as §1

O52H1 = test system: O52H1
Sequence of O52H1 (as listed by the source): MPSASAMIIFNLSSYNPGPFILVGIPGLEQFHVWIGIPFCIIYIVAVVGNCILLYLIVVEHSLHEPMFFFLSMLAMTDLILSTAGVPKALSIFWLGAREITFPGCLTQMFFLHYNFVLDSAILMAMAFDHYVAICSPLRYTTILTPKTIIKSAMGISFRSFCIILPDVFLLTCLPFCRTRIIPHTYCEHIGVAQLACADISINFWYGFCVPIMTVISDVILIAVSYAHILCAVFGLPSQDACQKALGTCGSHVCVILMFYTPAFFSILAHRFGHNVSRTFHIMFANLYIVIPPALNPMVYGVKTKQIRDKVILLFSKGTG
Procedure, shortened: as §1

Measured: odorant receptor agonist call

Sequence of O51D1 I89V (as listed by the source, stated change not applied): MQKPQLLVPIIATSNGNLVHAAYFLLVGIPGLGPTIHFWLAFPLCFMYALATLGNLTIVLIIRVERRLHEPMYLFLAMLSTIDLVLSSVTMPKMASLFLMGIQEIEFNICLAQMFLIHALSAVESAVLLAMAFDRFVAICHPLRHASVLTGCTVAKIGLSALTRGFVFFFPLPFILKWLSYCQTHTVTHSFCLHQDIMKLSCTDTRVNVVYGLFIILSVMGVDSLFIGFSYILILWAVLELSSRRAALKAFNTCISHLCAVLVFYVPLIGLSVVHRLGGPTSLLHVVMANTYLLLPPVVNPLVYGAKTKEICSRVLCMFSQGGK

C=CCOC(=O)Cc1ccccc1
active: O51L1 [3] | O51L1 [4]
inactive: all other assays above

Cc1c([N+](=O)[O-])c(C)c([N+](=O)[O-])c(C(C)(C)C)c1[N+](=O)[O-]
inactive: O52E8 | O52H1
